Test results as given in ChEMBL document CHEMBL1140869, “Organocatalyzed highly atom economic one pot synthesis of tetrahydropyridines as antimalarials” (2009).
In brackets after ≈: the same amount, converted by molar mass.

How the values were obtained:
Assay type in all cases: functional
Plasmodium falciparum [1] = assay: Antimalarial schizonticidal activity against Plasmodium falciparum 3D7 infected erythrocytes at 2.5 ug/ml after 30-39 hrs
How it was run: (§1)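 Schizont maturation test (WHO protocol, minor modifications): drug dilutions in complete RPMI 1640 with parasite added. Final culture was 3–4% hematocrit and 1.0–2.0% parasitized erythrocytes (>95% rings), with 0.5% AlbuMax II and 15 µM hypoxanthine. Incubated 30–39 h at 37 °C under 5% CO2. Giemsa-stained thin smears were scored for schizont maturation relative to untreated controls, giving % schizont inhibition at each concentration.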

Plasmodium falciparum [2] = assay: Antimalarial schizonticidal activity against Plasmodium falciparum 3D7 infected erythrocytes at 10 ug/ml after 30-39 hrs; how it was run: as §1
Plasmodium falciparum [3] = assay: Antimalarial schizonticidal activity against Plasmodium falciparum 3D7 infected erythrocytes at 1.25 ug/ml after 30-39 hrs; how it was run: as §1
Plasmodium falciparum [4] = assay: Antimalarial schizonticidal activity against Plasmodium falciparum 3D7 infected erythrocytes at 5 ug/ml after 30-39 hrs; how it was run: as §1
Plasmodium falciparum [5] = assay: Antimalarial schizonticidal activity against Plasmodium falciparum 3D7 infected erythrocytes at 0.78 ug/ml after 30-39 hrs; how it was run: as §1
Plasmodium falciparum [6] = assay: Antimalarial schizonticidal activity against Plasmodium falciparum 3D7 infected erythrocytes at 0.39 ug/ml after 30-39 hrs; how it was run: as §1
Plasmodium falciparum [7] = assay: Antimalarial schizonticidal activity against Plasmodium falciparum 3D7 infected erythrocytes at 0.19 ug/ml after 30-39 hrs; how it was run: as §1
Plasmodium falciparum [8] = assay: Antimalarial activity schizonticidal against Plasmodium falciparum 3D7 infected erythrocytes at 0.05 ug/ml after 30-39 hrs; how it was run: as §1
Plasmodium falciparum [9] = assay: Antimalarial schizonticidal activity against Plasmodium falciparum 3D7 infected erythrocytes at 0.09 ug/ml after 30-39 hrs; how it was run: as §1
Plasmodium falciparum [10] = assay: Antimalarial schizonticidal activity against Plasmodium falciparum 3D7 infected erythrocytes after 30-39 hrs; how it was run: as §1

SMILES | inhibition at 2.5 µg/mL (Plasmodium falciparum [1]) | inhibition at 10 µg/mL (Plasmodium falciparum [2]) | inhibition at 1.25 µg/mL (Plasmodium falciparum [3]) | inhibition at 5 µg/mL (Plasmodium falciparum [4]) | inhibition at 0.78 µg/mL (Plasmodium falciparum [5]) | inhibition at 0.39 µg/mL (Plasmodium falciparum [6]) | inhibition at 0.19 µg/mL (Plasmodium falciparum [7]) | inhibition at 0.05 µg/mL (Plasmodium falciparum [8]) | inhibition at 0.09 µg/mL (Plasmodium falciparum [9]) | MIC (Plasmodium falciparum [10])
CCOC(=O)C1=C(Nc2ccc(OC)cc2)CC(c2cccc(Cl)c2)N(c2ccc(OC)cc2)C1c1cccc(Cl)c1 (centres undefined) | 50% | 100% | 16% | 92% |  |  |  |  |  | 
COC(=O)C1=C(Nc2ccc(Cl)cc2)CC(c2ccc(OC)cc2)N(c2ccc(Cl)cc2)C1c1ccc(OC)cc1 (centres undefined) | 100% | 100% | 100% | 100% | 95% | 75% | 41% | 16% | 33% | 
COC(=O)C1=C(Nc2ccc(OC)cc2)CC(c2ccc(Br)cc2)N(c2ccc(OC)cc2)C1c1ccc(Br)cc1 (centres undefined) | 95% | 100% | 33% | 100% |  |  |  |  |  | 
COC(=O)C1=C(Nc2ccc(OC)cc2)CC(c2ccc(OC)cc2)N(c2ccc(OC)cc2)C1c1ccc(OC)cc1 (centres undefined) | 90% | 100% | 86% | 100% |  |  |  |  |  | 
COC(=O)C1=C(Nc2ccccc2)CC(c2ccc(OCc3ccccc3)cc2)N(c2ccccc2)C1c1ccc(OCc2ccccc2)cc1 (centres undefined) | 2% | 23% | 0% | 2% |  |  |  |  |  | 
COC(=O)C1=C(Nc2ccc(OC)cc2)CC(c2cccc(Cl)c2)N(c2ccc(OC)cc2)C1c1cccc(Cl)c1 (centres undefined) | 100% | 100% | 33% | 100% |  |  |  |  |  | 
COC(=O)C1=C(Nc2ccccc2)CC(c2ccc(OC)cc2)N(c2ccccc2)C1c1ccc(OC)cc1 (centres undefined) | 100% | 100% | 100% | 100% | 94% | 67% | 47% | 25% | 45% | 
COC(=O)C1=C(Nc2ccc(Cl)cc2)CC(c2ccc(Br)cc2)N(c2ccc(Cl)cc2)C1c1ccc(Br)cc1 (centres undefined) | 0% | 33% | 0% | 0% |  |  |  |  |  | 
COC(=O)C1=C(Nc2ccccc2)CC(c2ccc(F)cc2)N(c2ccccc2)C1c1ccc(F)cc1 (centres undefined) | 100% | 100% | 100% | 100% | 100% | 100% | 75% | 16% | 33% | 
COC(=O)C1=C(Nc2ccccc2)CC(c2ccc(Br)cc2)N(c2ccccc2)C1c1ccc(Br)cc1 (centres undefined) | 85% | 100% | 46% | 100% |  |  |  |  |  | 
CCOC(=O)C1=C(Nc2ccc(Cl)cc2)CC(c2ccc(Cl)cc2)N(c2ccc(Cl)cc2)C1c1ccc(Cl)cc1 (centres undefined) | 0% | 83% | 0% | 66% |  |  |  |  |  | 
CCOC(=O)C1=C(Nc2ccc(OC)cc2)CC(c2ccccc2)N(c2ccc(OC)cc2)C1c1ccccc1 (centres undefined) | 100% | 100% | 100% | 100% | 66% | 33% | 0% | 0% | 0% | 
CCOC(=O)C1=C(Nc2ccccc2)CC(c2ccccc2)N(c2ccccc2)C1c1ccccc1 (centres undefined) | 92% | 100% | 25% | 100% |  |  |  |  |  | 
COC(=O)C1=C(Nc2ccccc2)CC(c2ccccc2)N(c2ccccc2)C1c1ccccc1 (centres undefined) | 100% | 100% | 100% | 100% | 96% | 90% | 33% | 0% | 0% | 
COC(=O)C1=C(Nc2ccccc2)CC(c2cccc(Cl)c2)N(c2ccccc2)C1c1cccc(Cl)c1 (centres undefined) | 81% | 100% | 46% | 81% |  |  |  |  |  | 
CCOC(=O)C1=C(Nc2ccc(Cl)cc2)CC(c2cccs2)N(c2ccc(Cl)cc2)C1c1cccs1 (centres undefined) | 93% | 100% | 86% | 100% |  |  |  |  |  | 
COC(=O)C1=C(Nc2ccc(OC)cc2)CC(c2cccs2)N(c2ccc(OC)cc2)C1c1cccs1 (centres undefined) | 100% | 100% | 100% | 100% | 100% | 100% | 75% | 16% | 25% | 
COC(=O)C1=C(Nc2ccc(Br)cc2)CC(c2ccc(OC)cc2)N(c2ccc(Br)cc2)C1c1ccc(OC)cc1 (centres undefined) | 91% | 100% | 25% | 100% |  |  |  |  |  | 
COC(=O)C1=C(Nc2ccc(OC)cc2)CC(c2ccc(F)cc2)N(c2ccc(OC)cc2)C1c1ccc(F)cc1 (centres undefined) | 100% | 100% | 100% | 100% | 100% | 100% | 100% | 91% | 100% | 
COC(=O)C1=C(Nc2ccc(Cl)cc2)CC(c2ccc(F)cc2)N(c2ccc(Cl)cc2)C1c1ccc(F)cc1 (centres undefined) | 100% | 100% | 93% | 100% |  |  |  |  |  | 
CCOC(=O)C1=C(Nc2ccccc2)CC(c2cccnc2)N(c2ccccc2)C1c1cccnc1 (centres undefined) | 100% | 100% | 100% | 100% | 100% | 100% | 97% | 42% | 42% | 
CCN(CC)CCCC(C)Nc1ccnc2cc(Cl)ccc12 (centres undefined) [CHLOROQUINE] | 97% | 100% | 86% | 100% | 100% | 100% | 97% | 54% | 86% | 0.025 µg/mL (≈ 0.0782 µM)
